High-throughput results deposited in PubChem by several laboratories.
Vif inh: HIV Vif inhibition. inhibition, % at 7.49 µM. AID 602346. 340,000 compounds, 0.35% hits. HEK293T cells, Vif self-association by quenched fluorescence, imaging, 24 h; in the data active = inhibition above about 50%, passing the limit was not always enough; inconclusive = no clear call, values can overlap the other calls; inactive = below about 31%
SR-BI HDL uptake: mouse SR-BI HDL lipid transfer inhibition. ldlA[mSR-BI] CHO cells, DiI-HDL uptake fluorescence, 3 h. AID 488896. 320,000 compounds, 0.96% hits. Q61009. inhibition, % at 12.5 µM;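 active = mean replicate inhibition of at least 70% and a set share of replicates each scoring 70 or more; inconclusive = meets just one of the two criteria; inactive = fails both criteria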;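 note: 0% = median of neutral control wells and 100% = median of positive control wells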
Target sequence (Q61009 whole entry, looked up): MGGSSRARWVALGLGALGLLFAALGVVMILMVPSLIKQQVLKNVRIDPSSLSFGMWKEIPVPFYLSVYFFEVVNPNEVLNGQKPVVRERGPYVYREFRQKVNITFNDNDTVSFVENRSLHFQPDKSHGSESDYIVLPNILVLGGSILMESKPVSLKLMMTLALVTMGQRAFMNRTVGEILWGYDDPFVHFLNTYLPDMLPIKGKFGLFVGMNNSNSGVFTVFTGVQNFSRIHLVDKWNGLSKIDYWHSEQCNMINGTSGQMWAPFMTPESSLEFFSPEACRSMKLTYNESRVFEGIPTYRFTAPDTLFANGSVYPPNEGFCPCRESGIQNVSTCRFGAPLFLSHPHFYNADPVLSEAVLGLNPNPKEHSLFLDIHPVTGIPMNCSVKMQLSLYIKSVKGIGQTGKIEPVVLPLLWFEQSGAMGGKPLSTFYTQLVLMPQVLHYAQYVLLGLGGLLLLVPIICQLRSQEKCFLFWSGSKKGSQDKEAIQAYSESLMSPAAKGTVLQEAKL
SR-BI DiI-HDL act: SR-BI HDL lipid transfer activation; AID 504775; activation, % at 12.5 µM; 320,000 compounds, 0.096% hits; CHO ldlA[mSR-BI] cells, DiI-HDL uptake fluorescence, 3 h; 100 = double the neutral-control signal;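 active = mean replicate activation of at least 60% and every replicate at or above 60%; inconclusive = mean or all-replicate condition met, but not both; inactive = mean below 60% and not all replicates reaching 60%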;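 note: 0% = median plate neutral-control signal and 100% = twice that signal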
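Test system: SR-BI-overexpressing, LDLR-lacking CHO cells; Also added: labelled HDL, 10 µg/mL; Measured by: bottom-read cell fluorescence after medium removal, ex 550/em 595 nm; Timing: 3 h uptake period with compound, 37 °C; Buffer or medium: F12, 0.5% BSA, 25 mM HEPES; Doses: single compound concentration, delivered by pin transfer.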
Bfl-1 A1 inh: inhibitors of the anti-apoptotic protein A1, read as caspase activation | MEF A1-2A-BIM cells, Caspase-Glo 3/7 luminescence, 3 h; percent of clofoctol response, vehicle zero | caspase activation, % (no concentration beside the values) | 330,000 compounds, 0.066% hits;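 active = over half of replicate activation scores above 10%, or exactly half above 10 with the replicate mean above 10; inconclusive = replicate mean below 10 yet half the replicates above 10; inactive = over half of replicates below 10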
H9c2 TAG inh: triacylglycerol accumulation inhibition | H9c2 cells, Nile Red lipid (TAG) fluorescence; cells loaded with 200 µM oleic acid | 230,000 compounds, 0.66% hits | inhibition, % at 12.5 µM;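 active = pattern-corrected inhibition of lipid staining of at least 50% with the nuclear-stain viability signal not falling by more than 50%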;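 note: 0% = DMSO wells and 100% = triacsin C control wells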
* = called active by the depositor; u = inconclusive; x = no result given. Most compounds without a hit are left out; they make up all but 1.6% or so of the library.

SMILES | Vif inh | SR-BI HDL uptake | SR-BI DiI-HDL act | Bfl-1 A1 inh | H9c2 TAG inh
CCCCCCN(C(=O)CCCN1C(=O)NC(c2ccc(-c3ccccc3)cc2)C(C(=O)OCc2ccccc2)=C1C)C(C)C(=O)NCCCC (configuration not stated) | 1 | -10 | 10 | x | 38
CCC1CCc2c(sc(NC(=O)c3cccnc3)c2C(N)=O)C1 (configuration not stated) | -11 | 77* | -59 | 1 | -2
O=C(Cn1ccc2ccccc2c1=O)NCC(=O)N1CCCCC1 | 23 | 5 | -5 | 0 | x
COC(=O)[C@@H]1C[C@@H]2CC[C@@H](O)C[C@@H]2N1Cc1ccc(Cl)cc1 | -2 | -14 | 14 | 1 | 9
CCN(CC)C(=O)C1CCCN(c2ccccc2[N+](=O)[O-])C1 (configuration not stated) | 0 | 79* | -79 | 3 | 15
O=C(Nc1ccc(N2CCOCC2)c(Cl)c1)c1cc2ccccc2o1 | 92* | 85* | -85 | 1 | x
O=C(Nc1ccc(N2CCCC2)c(Cl)c1)c1ccco1 | -2 | 27 | -27 | -5 | x
CCn1nnc(NC(=O)COc2ccc([N+](=O)[O-])cc2)n1 | -5 | x | x | 1 | 5
CN(Cc1c(C(=O)N2CCc3ccccc3C2)nc2ccc(Cl)cn12)C(C1CC1)C1CC1 | -1 | -15 | 15 | -1 | -31
CC(C)c1ccc(-c2nc(N3CCCC3)nc3n[nH]c(N)c23)cc1 | x | 13 | -13 | -1 | 35
COc1cc(O)cc2c1[C@@H]1Oc3c(ccc(O)c3CC=C(C)C)[C@@H]1CO2 | -29 | 85* | -85 | -1 | x
Cc1ccc(NC(=O)ON=C2CCCC2)cc1 | x | -24 | 24 | -2 | x
CCn1c(SCC(=O)Nc2ccc(NC(=O)c3ccco3)c(OC)c2)nc2ccccc2c1=O | -4 | 64 | -64 | 0 | x
Cc1ccc(CNC(=O)CC2(CC3=NS(=O)(=O)c4ccccc4N3)CCCC2)cc1 | x | x | x | 0 | 4
CC(=O)Nc1ccc(NC(=O)c2cc(-c3ccc(C)c(C)c3O)n[nH]2)cc1 | -1 | 73* | -73 | 0 | x
CCCCN(CCCC)C(=S)N/N=C/c1c(C)[nH]n(-c2ccccc2)c1=O | 11 | 18 | -18 | -1 | 11
COc1cc(C2C3=C(COC3=O)OC(C)(C)Oc3cc4c(cc32)OCO4)cc(OC)c1OC (configuration not stated) | -9 | 3 | -3 | x | 27
O=C(N/N=C/c1ccc([N+](=O)[O-])s1)c1ccccc1Br | 89* | 4 | -4 | 1 | x
O=CC1=C(N2CCOCC2)/C(=C/c2ccc(Cl)cc2)CC1 | -4 | 22 | -22 | 1 | -15
O=C(N/N=C/c1ccccc1O)c1cccc(C(F)(F)F)c1 | -4 | 136* | -136 | 0 | x
Cc1ccc(-c2nc(Nc3ccc(O)cc3)c3ccccc3n2)cc1 | x | 107* | -107 | -1 | x
CCCCn1c(=O)[nH]c(=O)c2c1nc(Cn1ncc(Cl)c(Cl)c1=O)n2CCC | 2 | 2 | -2 | 6.8* | x
Cc1ccc(C)c(N2CCN(C(=S)Nc3ccc4nc(N5CCOCC5)cc(C)c4c3)CC2)c1 | 2 | 87* | -87 | 0 | 14
CCn1c(=O)c(=O)[nH]c2cc(C(=O)N3CCN(Cc4ccc5c(c4)OCO5)CC3)ccc21 | 27 | -4 | 4 | 0 | -8
COc1ccc(N=C2S/C(=C\c3ccc(OC(C)C(=O)O)c(OC)c3)C(=O)N2CCc2c[nH]c3ccccc23)cc1 (configuration not stated) | 1 | 75* | -75 | x | 1
SMILES | Vif inh | SR-BI HDL uptake | SR-BI DiI-HDL act | Bfl-1 A1 inh | H9c2 TAG inh
C/C(=N\Nc1ccc([N+](=O)[O-])cc1)c1ccc(N)cc1 | -4 | 23 | -23 | 0 | x
Cc1ccc(S(=O)(=O)N(C)C[C@@H]2OCc3ccccc3-c3c(n(C)c4ccccc34)C(=O)N([C@H](C)CO)C[C@@H]2C)cc1 | 0 | x | x | x | 45
C/C=C/c1ccc(OCCNCc2ccccc2)c(OC)c1 | 70* | -1 | 1 | 0 | x
CO/N=C/CC(=O)c1ccc([N+](=O)[O-])c(CS(=O)(=O)c2ccc(Cl)cc2)c1 | 0 | 59 | -59 | 0 | x
COC(=O)c1cc2c(-c3ccccc3)cc3ccccn3c-2c1C(=O)OC | 14 | 85* | -85 | -1 | x
COc1cccc(NC(=O)c2ccc3c(c2)CCN3S(C)(=O)=O)c1 | -2 | 71* | -71 | 0 | x
C(=NN=Cc1c[nH]c2ccccc12)c1c[nH]c2ccccc12 | x | x | x | x | 5
COc1ccc(OC)c(/C=N\NC(=O)c2cc3c(ccc4ccccc43)o2)c1 | -2 | 47 | x | 0 | x
N#C/C(=C\Nc1ccc2cn[nH]c2c1)c1nc(-c2ccccc2)cs1 | 1 | 60 | -60 | x | 26
C=CCc1c(C)nc(-c2ccccc2)nc1N/N=C/c1ccccc1 | x | 61 | -61 | 0 | 4
COc1ccc(Nc2nc(-c3ccccc3)nc3ccccc23)c(OC)c1 | -1 | 76* | -76 | 0 | 26
O=C1/C(=C/c2ccc([N+](=O)[O-])cc2)CCc2ccccc21 | x | x | x | -7 | x
O=C(N/N=C/c1cn[nH]c1-c1ccc(Cl)cc1)c1ccc([N+](=O)[O-])cc1 | 3 | 95* | -95 | 1 | x
Cc1ccc(NC2=C(N3CCCCC3)C(=O)c3ccccc3C2=O)cc1 | -1 | 73* | -73 | 0 | x
Cc1ccc2c(c1)C(=O)C(=O)N2Cc1ccc(Br)cc1 | 1 | 2 | -2 | 5.9* | 16
CCn1c(CC(=O)Nc2ccccc2)nnc1SCC(=O)Nc1nnc(C)s1 | 68* | 3 | -3 | 0 | x
CCOc1ccc(N2C(=O)CC(N3CCc4ccccc43)C2=O)cc1 (configuration not stated) | 81* | -1 | 1 | 1 | 0
Cn1c(-c2ccccc2)cc2ccccc21 | -8 | 15 | -15 | 1 | x
CC(=O)c1ccc(N=Cc2c(O)n(-c3cc(Cl)ccc3N3CCOCC3)c(=O)c3ccccc23)cc1 | -6 | x | x | 0 | 52*
Cc1ccc2[nH]c3c(c2c1)CN(C(C)C)CC3 | 5 | 2 | -2 | 1 | x
COc1cc(NC(=O)c2ccc(Br)o2)ccc1NC(=O)C(C)C | -5 | 71* | -71 | 1 | 5
O=C(Nc1cccc(NC(=O)c2cccc(F)c2)n1)c1cccc(F)c1 | 2 | 87* | -87 | 0 | x
COc1cccc(NC(=O)c2cc(C(=O)Nc3cccc(OC)c3)n(C)n2)c1 | 50 | 78* | -78 | 0 | x
CC(=O)Nc1ccc(NC(=O)C(C)Sc2n[nH]c(-c3ccc(C)cc3)n2)cc1 (configuration not stated) | 3 | 13 | -13 | 0 | 7
COc1ccccc1C(=O)COC(=O)C1(C)CC1(Cl)Cl (configuration not stated) | 71* | 29 | -29 | -1 | 3
COc1cc(C2=NC(CO)(CO)CO2)cc(OC)c1OC | -6 | -448 | 448* | 1 | -3
